AHR act: human AHR activation; AHR-responsive luciferase reporter cells, luminescence; 2.5% of 320,000 active; activation, % at 5 µM; P35869; in the data active means activation above about 47%
PERK inh: inhibitors of human PERK kinase; Q9NZJ5; CHO PERK-DD fusion, SEAP luminescence translation reporter; inhibition, % at 5.6 µM; 0.17% of 220,000 active;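 active means inhibition above the mean inhibition of all tested compounds plus 3 SD, set separately per screening campaign, cut at about 2.9% in these data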;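 further: PERK kinase domain activated by AP20187 dimerizer at 100 nM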
PolyA inh: blocks polyadenylation in yeast reporter cells | S. cerevisiae SKY197-pL101 polyadenylation reporter, beta-gal luminescence; efflux-impaired pdr1/pdr3 knockout yeast; score 100 = 6 SD above DMSO | activity score, % at 12 µM | 0.02% of 300,000 active;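 active means lowest replicate activity score at least 50, where 100 means six control SD above control mean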;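 further: yeast exposed to compound for 9 h at 30 °C; higher score means more reporter readthrough which indicates perturbed polyadenylation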
HSF1 inhib: HSF1 inhibition; NIH3T3-HGL HSE-luciferase, MG132-induced, luminescence 8 h; hits give low values; activity change, negative = inhibition, % at 7.5 µM (by protocol); 0.77% of 300,000 active; AID 2098;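 active means more than half of replicate wells show activity change below -50%, luminescence cut by over half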;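 further: luciferase reports HSF-1 transcriptional activity via heat shock element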
STAT3 activator: activators of IL-6 induced STAT3 signaling | 0.91% of 190,000 active | AID 871 | U3A cells, IL-6 STAT3-luciferase reporter, luminescence; 100% = signal with IL-6 EC80 alone | activation (% of control), % at 5.6 µM;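 active means activation above the screen-wide mean of compound activation plus 3 SD, cut at about 130% in these data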
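system = STAT3-luciferase reporter U3A cells | reagent = IL-6 stimulus at 33 ng/mL final | timing = 1 h compound pre-exposure, 6 h IL-6 stimulation, 37 °C | measured by = luminescence | evaluation = % activation versus median of IL-6-stimulated wells | control set = IL-6-only wells as 100% reference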
Hsp70 activator: transcriptional activators of Hsp70. activation, % at 10 µM. 0.04% of 200,000 active. HeLa Hsp70 promoter luciferase reporter, luminescence; scaled: vehicle 0, proteasome-inhibitor control 100%. AID 1203;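 active means activation above the mean across all tested compounds plus 3 SD, cutoff set per campaign, cut at about 5.5% in these data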
Hsp70 act dose: activates Hsp70 transcription in dose response; HeLa hsp70.1pr-luc reporter, luciferase luminescence; shares compounds with Hsp70 activator; 10% of 70 active; calls only at 99 µM; AID 1252;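 active means over 50% activation at some tested dose; inactive means under 50% activation at every tested dose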
AHR act cf: confirmation of human aryl hydrocarbon receptor activators; shares compounds with AHR act; human cells, AHR-responsive luciferase reporter, luminescence; activation, % at 9 µM; 87% of 2,300 active; AID 2845; in the data active means activation above about 49%;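 further: HepG2 hepatoma cells carrying a DRE-driven firefly luciferase reporter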
PXR counter: counter-screen for AHR activators: human PXR activators. shares compounds with AHR act. cell-based PXR reporter, luciferase luminescence. activation, % at 11.6 µM. 88% of 2,300 active. AID 434939; in the data active means activation above about 11%;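 further: human hepatoma DPX-2 cells expressing full-length human PXR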
Hits are given with their value; – = inactive; · = no result shown; + = active, no number. An excerpt weighted towards active compounds, which were near 3.6% of everything screened.

SMILES | AHR act | PERK inh | PolyA inh | HSF1 inhib | STAT3 activator | Hsp70 activator | AHR act cf | PXR counter | others
O=C(Nc1ccnn1C1CCN(Cc2cccc(O)c2)CC1)C1CCCC1 | – | · | – | – | · | · | · | ·
CC(Sc1n[nH]c(-c2ccccc2F)n1)C(=O)Nc1ccc(S(N)(=O)=O)cc1 (stereo unspecified) | – | · | · | · | · | · | · | ·
COc1cc2c(cc1NC(=O)c1ccc3c(c1)OCO3)oc1ccccc12 | 98.5 | – | – | – | – | – | 119.5 | 24.3
COc1ccc(NC(=S)N(CCc2c(C)[nH]c3ccc(C)cc23)Cc2ccco2)cc1 | 100.5 | – | – | – | – | – | 84.3 | 110.6
CN(Cc1cccc(F)c1)C(=O)CNS(=O)(=O)c1ccc2ccccc2c1 | – | · | – | – | · | · | · | ·
COC(CNC(=O)C1CCC(CNS(=O)(=O)c2c(C)cc(C)cc2C)CC1)OC (stereo unspecified) | – | · | – | – | · | · | · | ·
N[C@H]1C(O)O[C@H](CO)[C@@H](O)[C@@H]1O (stereo partly specified) | – | · | – | – | · | · | · | ·
O=C(CSc1ccsc1[N+](=O)[O-])NCc1ccco1 | – | – | – | – | – | – | · | ·
O=C(/C=C/c1ccccc1)c1ccc2c(c1)OCCCCO2 | – | – | – | – | – | – | · | ·
COc1ccc(C)c2sc(NNC(=O)COc3ccccc3)nc12 | 79.5 | – | – | – | – | – | 98.6 | 14.6
O=Cc1s/c(=N\S(=O)(=O)c2ccccc2)n(CCCCl)c1Cl | · | – | – | – | – | 10.6 | · | · | Hsp70 act dose=–
Cc1nn(C)c(C)c1NC(=O)c1ccc(S(=O)(=O)N(C)C)cc1 | – | – | – | – | – | 6.6 | · | · | Hsp70 act dose=–
CC1C/C(=C/c2ccccn2)C(=O)/C(=C/c2ccccn2)C1 (stereo unspecified) | – | – | – | – | – | 314.0 | · | · | Hsp70 act dose=+
O=C(Nc1ccc(F)c(F)c1)c1oc2ccccc2c1NC(=O)C1CCCO1 (stereo unspecified) | 81.3 | – | · | · | – | – | 134.9 | 23.6
COc1ccc(CCNC(=O)c2cnc3scc(C)n3c2=O)cc1OC | 104.9 | – | – | – | – | – | 94.1 | 39.7
COc1ccc(S(=O)(=O)Nc2cc3c(C(C)=O)c(C)oc3c3ccccc23)cc1 | 91.9 | – | – | – | – | – | 75.8 | 254.6
C/C(=N/NC(=O)CNC(=O)COc1cccc(C)c1)c1ccc(Cl)cc1 | – | · | – | – | · | · | · | ·
O=C(CCN1C(=O)c2ccccc2C1=O)Nc1ccc(-c2cn3ccsc3n2)cc1 | 101.7 | – | – | – | – | – | 124.7 | 24.9
C[C@H](NC(=O)[C@@H]1CSC2c3ccccc3C(=O)N21)C(=O)NCCc1ccccc1 (stereo partly specified) | 123.6 | · | – | – | · | · | 106.6 | 59.1
CC(C)OC(=O)/C(=C/c1ccc2c(c1)c1ccccc1n2C)NC(=O)c1ccccc1 | 80 | – | – | – | – | – | 97 | 183
CCOc1ccc(CNCCc2ccc(S(N)(=O)=O)cc2)cc1 | – | – | – | – | – | – | · | ·
Fc1ccccc1/C=N/Nc1ncnc2nc[nH]c12 | 129.5 | – | – | – | – | – | 82.9 | 39.6
NS(=O)(=O)c1ccc(N=Nc2c(O)ccc3ccccc23)cc1 | – | – | – | – | – | – | · | ·
CCCOc1c(Br)cc(C(=O)NCC)cc1OC | 79.0 | – | – | – | – | 6.0 | · | · | Hsp70 act dose=–
CCOC(=O)c1[nH]c2ccccc2c1NC(=O)CN1CCCCC1 | – | – | – | – | – | – | · | ·
SMILES | AHR act | PERK inh | PolyA inh | HSF1 inhib | STAT3 activator | Hsp70 activator | AHR act cf | PXR counter | others
COc1cc(NC(=O)c2cc(CC(C)C)on2)c(OC)cc1Cl | 91 | – | – | – | 136 | – | 86 | 15
CCCCNC(=S)N=Nc1c(O)[nH]c2ccccc12 | – | – | – | – | – | – | · | ·
O=C(OCn1ncc(Br)c(Br)c1=O)c1ccccc1Cl | – | – | – | -73.8 | – | 16.9 | · | · | Hsp70 act dose=+
COc1cccc(NC(=O)CN(C)C(=O)c2cccc(S(=O)(=O)Nc3ccccc3OC)c2)c1 | – | · | · | · | · | · | · | ·
CCOc1cc2[nH]c(=S)n(Cc3ccc(C(=O)O)cc3)c(=O)c2cc1OCC | · | · | – | – | · | · | · | ·
COc1ccccc1NC(=O)c1ccc2c(c1)OCO2 | 129.1 | · | – | – | · | · | 104.6 | 28.0
O=C(N/N=C/c1ccc(Cl)c([N+](=O)[O-])c1)c1cc(-c2ccc3c4c(cccc24)CC3)n[nH]1 | – | – | – | – | · | · | · | ·
N#Cc1cccc(CN2CCC(=O)N([C@H](CO)Cc3ccccc3)CC2)c1 | – | · | – | – | · | · | · | ·
CC(=O)Nc1ccc(N=NC2C(=O)N(C(N)=S)N=C2C)cc1 (stereo unspecified) | 103.7 | · | – | – | · | · | 111.7 | 16.1
COC1=NS(=O)(=O)c2ccccc21 | – | – | – | – | – | – | · | ·
Cc1ccccc1C(=O)NCC(=O)OC1CCCCC1=O (stereo unspecified) | – | · | – | – | · | · | · | ·
CCCCNC(=S)N/N=C/c1cccc(OCC)c1O | – | – | – | – | · | · | · | ·
CCOC(=O)N/N=C/c1c(C)c(C(=O)c2ccc(F)cc2)n2ccccc12 | 84 | – | – | – | – | – | 104 | 74
Cc1[nH]c2ccccc2c1/C=N/NC(=O)c1cc(C(C)(C)C)[nH]n1 | – | – | – | – | · | · | · | ·
COc1ccccc1C(=O)Nc1ccc(N2CCCCC2)cc1 | 87.6 | – | – | – | 151.2 | – | 99.2 | ·
O=C(O)c1cc2c(cc1NC(=O)C1CCCC1)OCCO2 | – | · | · | · | · | · | · | ·
CCOn1c(=O)c[n+]([O-])c2ccccc21 | – | – | – | – | – | – | · | ·
O=C1COc2ccccc2N1Cc1c(F)cccc1Cl | – | · | – | – | · | · | · | ·
Cc1ccccc1NC(=O)C(C)N1C(=O)c2ccccc2C1=O (stereo unspecified) | – | · | – | – | · | · | · | ·
O=C(COC(=O)CNC(=O)c1ccco1)Nc1ncc(Cl)cc1Cl | – | · | · | · | · | · | · | ·
CC(C)(C)c1nc(SCC(=O)c2ccccc2)c2ccccc2n1 | – | – | – | – | – | – | · | ·
Nc1nc2ccccc2n1/N=C/c1ccc(Br)cc1 | 87.9 | – | – | · | – | – | 102.3 | 18.9
COc1cc(/C=N/NC(N)=O)cc(Br)c1OCc1ccccc1C | – | – | – | – | – | – | · | ·
O=C(CN1C(=O)NC2(CCCCCC2)C1=O)NCc1ccc(Cl)cc1 | – | · | · | · | · | · | · | ·
O=C(CCC(=O)Nc1ccc(F)cc1)N/N=C/c1ccccc1O | – | – | – | – | – | – | · | ·
CCOc1cc(N2CCOCC2)c(OCC)cc1NC(=O)c1ccc(-n2ccnc2)c([N+](=O)[O-])c1 | – | · | – | – | · | · | · | ·
Cc1sc2ncnc(NCCCn3ccnc3)c2c1C | 127 | – | – | – | – | – | 102 | 22
Cc1nc(SCc2nc3c(F)cccc3[nH]2)c2oc3ccccc3c2n1 | 80.3 | · | · | · | · | · | 80.2 | 39.9
O=C(/C=C/c1ccc2c(c1)OCO2)N1CCN(c2ccccc2F)CC1 | – | – | – | – | – | – | · | ·

Source: PubChem BioAssay (several laboratories)
